From ChEMBL document CHEMBL2021900, “Discovery of cariprazine (RGH-188): a novel antipsychotic acting on dopamine D3/D2 receptors” (Bioorg Med Chem Lett, 2012)

Experiments:
[1] = Metabolic stability in human liver microsomes at 2.5 uM measured up to 20 mins; assay type: ADME, Microsome; conditions: read-out: Stability
Procedure, shortened: (§1)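 Compound incubated for up to 20 min with human or rat liver microsomes. Substrate consumption was followed over time; the plot was linear and was analysed by linear regression.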

[2] = Metabolic stability in rat liver microsomes at 2.5 uM measured up to 20 mins; assay type: ADME, Microsome; conditions: read-out: Stability; procedure, shortened: as §1
[3] = Binding affinity to human dopamine D4.2 receptor
[4] = Oral bioavailability in rat; assay type: ADME, organism-based; conditions: in vivo
[5] = Tmax in rat brain; assay type: ADME, tissue-based
[6] = molecular target: D(2) dopamine receptor (Rattus norvegicus, UniProt P61169); assay: Displacement of [3H]spiperone from dopamine D2 receptor in rat striatal membranes; assay type: cell membranes, Membrane
Procedure, shortened: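 Rat striatal membranes; [3H]spiperone 0.7 nM as radioligand; nonspecific binding defined with (+)-butaclamol. Ki values are means of two to four independent experiments, each with at least six concentrations in duplicate.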

[7] = molecular target: T1, Adrenergic receptor alpha-1 (Rattus norvegicus, UniProt P15823+P23944+P43140); assay: Displacement of [3H]-prazosin from adrenergic alpha-1 receptor in rat cerebral cortical membranes; assay type: cell membranes, Membrane
T1 sequence (P15823 whole entry): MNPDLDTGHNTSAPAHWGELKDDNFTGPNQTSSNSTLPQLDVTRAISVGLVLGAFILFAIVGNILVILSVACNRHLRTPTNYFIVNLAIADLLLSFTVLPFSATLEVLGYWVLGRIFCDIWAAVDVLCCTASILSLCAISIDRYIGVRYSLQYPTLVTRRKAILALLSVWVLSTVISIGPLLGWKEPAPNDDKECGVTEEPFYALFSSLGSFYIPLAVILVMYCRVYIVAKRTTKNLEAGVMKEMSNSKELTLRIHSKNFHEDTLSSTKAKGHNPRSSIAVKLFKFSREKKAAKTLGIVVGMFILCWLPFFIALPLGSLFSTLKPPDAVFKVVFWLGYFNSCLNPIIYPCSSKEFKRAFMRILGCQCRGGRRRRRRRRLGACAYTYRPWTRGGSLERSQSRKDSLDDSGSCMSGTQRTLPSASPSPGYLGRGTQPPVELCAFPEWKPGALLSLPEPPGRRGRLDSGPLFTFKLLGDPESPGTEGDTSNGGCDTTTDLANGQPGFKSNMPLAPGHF
T1 sequence (P23944 whole entry): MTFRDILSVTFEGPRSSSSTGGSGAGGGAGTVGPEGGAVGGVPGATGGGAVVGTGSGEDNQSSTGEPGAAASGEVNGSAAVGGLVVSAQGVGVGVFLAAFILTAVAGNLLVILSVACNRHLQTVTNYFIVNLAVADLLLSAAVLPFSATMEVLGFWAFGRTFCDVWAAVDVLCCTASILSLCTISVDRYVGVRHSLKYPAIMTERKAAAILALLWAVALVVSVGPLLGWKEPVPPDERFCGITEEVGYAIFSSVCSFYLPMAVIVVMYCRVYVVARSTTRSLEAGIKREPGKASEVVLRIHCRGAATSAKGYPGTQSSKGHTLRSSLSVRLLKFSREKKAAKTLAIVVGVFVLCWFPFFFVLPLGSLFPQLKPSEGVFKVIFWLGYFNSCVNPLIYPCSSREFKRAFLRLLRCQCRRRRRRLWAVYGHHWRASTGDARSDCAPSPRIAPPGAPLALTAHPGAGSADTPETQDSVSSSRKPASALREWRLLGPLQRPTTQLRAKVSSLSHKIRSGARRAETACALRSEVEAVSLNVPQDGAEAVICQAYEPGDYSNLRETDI
T1 sequence (P43140 whole entry): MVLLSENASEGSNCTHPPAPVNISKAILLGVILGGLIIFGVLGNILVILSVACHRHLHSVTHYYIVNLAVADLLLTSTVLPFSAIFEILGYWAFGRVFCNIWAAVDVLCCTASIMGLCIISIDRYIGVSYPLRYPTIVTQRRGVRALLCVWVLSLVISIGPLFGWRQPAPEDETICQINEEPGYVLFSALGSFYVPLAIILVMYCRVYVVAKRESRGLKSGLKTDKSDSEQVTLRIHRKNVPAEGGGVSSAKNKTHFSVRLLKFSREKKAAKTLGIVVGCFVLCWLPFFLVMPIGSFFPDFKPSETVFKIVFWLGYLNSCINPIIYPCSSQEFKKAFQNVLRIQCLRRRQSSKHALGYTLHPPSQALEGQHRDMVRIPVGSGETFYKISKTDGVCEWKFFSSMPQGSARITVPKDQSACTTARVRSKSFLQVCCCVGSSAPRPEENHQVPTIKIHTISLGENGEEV
Procedure, shortened: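 Alpha-1 binding used rat cerebral cortical membranes with [3H]prazosin 0.5 nM, with phentolamine defining nonspecific binding. Ki values are means of two to four independent experiments, each with at least six concentrations in duplicate.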

[8] = Ratio of drug level in brain to plasma in iv or po dosed rat; assay type: ADME, organism-based; conditions: read-out: BPR
[9] = Cmax in rat; assay type: ADME, organism-based; conditions: in vivo
[10] = molecular target: D(1B) dopamine receptor (Homo sapiens, UniProt P21918); assay: Binding affinity to human dopamine D5 receptor
[11] = Apparent terminal half life in iv or po dosed rat; assay type: ADME, organism-based; conditions: in vivo, read-out: betat1/2(app) (converted)
[12] = molecular target: D(1A) dopamine receptor (Rattus norvegicus, UniProt P18901); assay: Binding affinity to rat dopamine D1 receptor
[13] = tested on: Rattus norvegicus; assay: Induction of catalepsy in po dosed rat; assay type: organism-based; conditions: in vivo
[14] = molecular target: D(3) dopamine receptor (Rattus norvegicus, UniProt P19020); assay: Displacement of [3H]spiperone from rat recombinant dopamine D3 receptor expressed in Sf9 cells
[15] = tested on: Mus musculus; assay: Antipsychotic activity in po dosed CD1 mouse assessed as reduction of apomorphine-induced climbing behaviour administered 1 hr before apomorphine challenge measured after 10 to 16 mins; assay type: functional
[16] = species on record: Rattus norvegicus; assay: Selectivity ratio of Ki for adrenergic alpha-1 receptor in rat cerebral cortical membranes to Ki for rat recombinant dopamine D3 receptor; assay type: cell membranes; conditions: Membrane

Sequence of D(2) dopamine receptor (P61169 whole entry): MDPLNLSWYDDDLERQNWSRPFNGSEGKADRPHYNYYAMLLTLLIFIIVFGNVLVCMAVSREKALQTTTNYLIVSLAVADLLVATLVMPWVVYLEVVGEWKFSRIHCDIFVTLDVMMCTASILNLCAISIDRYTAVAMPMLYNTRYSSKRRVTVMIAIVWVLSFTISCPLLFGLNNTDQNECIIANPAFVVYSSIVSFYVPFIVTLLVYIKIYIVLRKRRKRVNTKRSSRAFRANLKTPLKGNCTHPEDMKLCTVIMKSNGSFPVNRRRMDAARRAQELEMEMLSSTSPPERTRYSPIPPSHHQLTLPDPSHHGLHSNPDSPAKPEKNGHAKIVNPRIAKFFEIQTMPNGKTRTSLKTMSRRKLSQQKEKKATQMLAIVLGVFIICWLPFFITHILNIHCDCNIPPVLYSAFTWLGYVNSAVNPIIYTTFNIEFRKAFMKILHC
Sequence of D(3) dopamine receptor (P19020 whole entry): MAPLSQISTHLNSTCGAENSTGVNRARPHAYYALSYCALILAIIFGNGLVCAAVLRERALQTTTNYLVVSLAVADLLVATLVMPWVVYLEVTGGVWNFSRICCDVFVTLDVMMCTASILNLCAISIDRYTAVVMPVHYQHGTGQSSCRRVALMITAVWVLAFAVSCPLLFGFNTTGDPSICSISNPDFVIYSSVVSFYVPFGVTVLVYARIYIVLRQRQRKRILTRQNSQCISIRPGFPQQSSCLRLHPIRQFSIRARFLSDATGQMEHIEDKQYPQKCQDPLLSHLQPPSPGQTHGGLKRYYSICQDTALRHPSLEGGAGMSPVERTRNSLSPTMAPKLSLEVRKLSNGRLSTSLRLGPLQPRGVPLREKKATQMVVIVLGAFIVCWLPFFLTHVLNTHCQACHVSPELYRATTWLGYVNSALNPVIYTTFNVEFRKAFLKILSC
Sequence of D(1B) dopamine receptor (P21918 whole entry): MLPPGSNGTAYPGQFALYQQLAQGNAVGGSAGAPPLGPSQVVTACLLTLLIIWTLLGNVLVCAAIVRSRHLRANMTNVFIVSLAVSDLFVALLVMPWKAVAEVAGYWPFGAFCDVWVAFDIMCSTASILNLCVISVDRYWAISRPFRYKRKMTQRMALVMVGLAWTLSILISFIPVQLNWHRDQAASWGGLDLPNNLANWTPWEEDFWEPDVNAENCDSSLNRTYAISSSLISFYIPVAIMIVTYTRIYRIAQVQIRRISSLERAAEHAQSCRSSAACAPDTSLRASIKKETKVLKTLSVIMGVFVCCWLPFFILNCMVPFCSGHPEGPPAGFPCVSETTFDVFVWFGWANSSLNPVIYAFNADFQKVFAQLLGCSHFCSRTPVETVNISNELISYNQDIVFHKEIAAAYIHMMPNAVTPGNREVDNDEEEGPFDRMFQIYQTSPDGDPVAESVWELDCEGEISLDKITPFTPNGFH
Sequence of D(1A) dopamine receptor (P18901 whole entry): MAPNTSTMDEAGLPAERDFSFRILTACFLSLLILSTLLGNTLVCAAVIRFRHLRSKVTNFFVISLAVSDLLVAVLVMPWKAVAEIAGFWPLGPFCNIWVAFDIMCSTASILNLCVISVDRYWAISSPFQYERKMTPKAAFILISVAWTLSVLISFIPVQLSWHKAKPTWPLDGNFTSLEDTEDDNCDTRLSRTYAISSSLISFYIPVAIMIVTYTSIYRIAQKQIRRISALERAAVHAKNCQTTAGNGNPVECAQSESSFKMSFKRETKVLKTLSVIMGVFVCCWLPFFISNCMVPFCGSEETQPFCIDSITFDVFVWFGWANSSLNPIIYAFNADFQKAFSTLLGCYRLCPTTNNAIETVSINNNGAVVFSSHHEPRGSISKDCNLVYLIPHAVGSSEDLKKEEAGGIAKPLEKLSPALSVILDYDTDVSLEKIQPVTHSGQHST

Row | IC50 [6] | Ki [7] | IC50 [14] | Ki [14] | Ki [6] | Ratio Ki [16] | Compound | ED50 [15] | also measured
1 | 0.0169 µM | – | 0.00034 µM | – | – | – | CCNC(=O)N[C@H]1CC[C@H](CCN2CCN(c3cccc(Cl)c3Cl)CC2)CC1 | 0.38 mg/kg | –
2 | 0.143 µM | – | 0.0019 µM | – | – | – | CC(=O)N[C@H]1CC[C@H](CCN2CCN(c3cc(C#N)cc(C(F)(F)F)c3)CC2)CC1 | 1.54 mg/kg | –
3 | 0.0023 µM | – | 0.00029 µM | – | – | – | CC(=O)N[C@H]1CC[C@H](CCN2CCN(c3cccc(Cl)c3Cl)CC2)CC1 | 0.17 mg/kg | –
4 | 0.158 µM | – | 0.011 µM | – | – | – | CS(=O)(=O)N[C@H]1CC[C@H](CCN2CCN(Cc3cccc(C(F)(F)F)c3)CC2)CC1 | 1.34 mg/kg | –
5 | 0.025 µM | – | 0.0051 µM | – | – | – | CCOC(=O)N[C@H]1CC[C@H](CCN2CCN(Cc3cccc(C(F)(F)F)c3)CC2)CC1 | 5.37 mg/kg | –

Second part, the compound before the results:

Row | Compound | IC50 [6] | Ki [7] | IC50 [14] | Ki [14] | Ki [6] | Ratio Ki [16] | ED50 [15] | also measured
6 | CN(C)C(=O)N[C@H]1CC[C@H](CCN2CCN(c3cc(Cl)cc(Cl)c3)CC2)CC1 | – | – | – | – | – | – | – | remaining at 20 min, 2.5 µM [1]: 58%; remaining at 20 min, 2.5 µM [2]: 73%
7 | CN(C)C(=O)N[C@H]1CC[C@H](CCN2CCN(c3cccc(Cl)c3Cl)CC2)CC1.Cl [CARIPRAZINE HYDROCHLORIDE] | […] | 0.214 µM | – | – | – | – | – | IC50 [3]: > 1 µM; bioavailability [4]: 52%; Tmax [5]: 0.5 h; Kp [8]: 7.6; remaining at 20 min, 2.5 µM [1]: 96%; remaining at 20 min, 2.5 µM [2]: 93%; Cmax [9]: 0.091 µg/mL; IC50 [10]: > 1 µM; half-life [11]: 2 h; IC50 [12]: > 1 µM; MED [13]: > 85 mg/kg
8 | CN(C)C(=O)N[C@H]1CC[C@H](CCN2CCN(c3ccc(Cl)cc3Cl)CC2)CC1 | – | 0.156 µM | – | 0.0054 µM | 0.106 µM | 28.9 | – | –
9 | CN(C)C(=O)N[C@H]1CC[C@H](CCN2CCN(c3cc(Cl)ccc3Cl)CC2)CC1 | – | 0.0349 µM | – | 0.00066 µM | 0.0082 µM | 52.8 | – | –
10 | CN(C)C(=O)N[C@H]1CC[C@H](CCN2CCN(c3ccc(Cl)c(Cl)c3)CC2)CC1 | – | 0.0296 µM | – | 0.0033 µM | 0.11 µM | 8.9 | – | –
